Data published in article PMC3844559 (Journal of medicinal chemistry, 2013).
No end group written: not given here. *: point of attachment. X1 = S‑(2,3-bis(palmitoyloxy)-(2R)-propyl)‑R‑cysteinyl, CCCCCCCCCCCCCCCC(=O)OC[C@H](CSC[C@H](N)C(=O)*)OC(=O)CCCCCCCCCCCCCCC

Assays:
human TLR2 = human TLR2 (Homo sapiens, UniProt O60603); assay: human TLR2-specific NF-κB reporter gene assay; assay type: cell-based; conditions: for EC50: hTLR2-Agonistic Activity (EC50 in nM), human TLR2-specific reporter gene assay; for hTLR2-specific agonistic activity: reporter gene assays
Chain of human TLR2 (O60603 21-784): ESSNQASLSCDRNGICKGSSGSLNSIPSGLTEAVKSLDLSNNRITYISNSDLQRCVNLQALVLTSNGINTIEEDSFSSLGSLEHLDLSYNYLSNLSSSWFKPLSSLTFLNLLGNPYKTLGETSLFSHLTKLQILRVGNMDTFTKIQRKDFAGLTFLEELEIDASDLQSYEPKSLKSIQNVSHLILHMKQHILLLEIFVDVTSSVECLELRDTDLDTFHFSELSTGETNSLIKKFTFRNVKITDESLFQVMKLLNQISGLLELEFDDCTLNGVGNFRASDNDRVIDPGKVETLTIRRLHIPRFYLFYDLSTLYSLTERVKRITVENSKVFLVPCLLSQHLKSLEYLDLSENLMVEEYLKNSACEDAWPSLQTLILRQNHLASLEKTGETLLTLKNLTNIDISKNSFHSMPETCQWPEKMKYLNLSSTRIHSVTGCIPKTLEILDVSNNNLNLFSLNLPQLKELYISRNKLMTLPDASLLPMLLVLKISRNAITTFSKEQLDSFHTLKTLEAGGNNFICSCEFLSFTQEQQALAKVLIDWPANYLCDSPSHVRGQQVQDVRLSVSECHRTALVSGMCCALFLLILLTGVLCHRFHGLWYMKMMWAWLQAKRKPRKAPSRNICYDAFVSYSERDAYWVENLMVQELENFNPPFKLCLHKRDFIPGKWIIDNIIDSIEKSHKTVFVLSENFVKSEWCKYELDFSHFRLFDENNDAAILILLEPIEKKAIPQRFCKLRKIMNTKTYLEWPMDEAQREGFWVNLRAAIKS

rabbit models = conditions: cited from earlier work
[1] = system: ex vivo human blood models; conditions: cited from earlier work
[2] = system: murine models of immunization; conditions: cited from earlier work
aqueous solubility = assay type: physicochemical; conditions: water
patients = conditions: cited from earlier work
[3] = stability of aqueous stocks / accelerated stability testing; assay type: physicochemical; conditions: for stability of aqueous stocks: aqueous stocks on storage
human PBMCs = assay: 41-plex chemokine/cytokine immunoassay in hPBMC; assay type: cell-based; conditions: 12 h, 41-plex immunoassay
In short: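 Fresh human PBMCs were isolated on Ficoll-Hypaque gradients from venipuncture blood. Cells were plated at 10⁵ per well, stimulated 12 h with graded concentrations of test compound, with LPS as reference. Supernatants were collected by centrifugation and assayed in duplicate for 41 cytokines/chemokines by magnetic bead multiplex; intra-assay CV was 4–8%. Data are means of duplicates from a representative experiment.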

[4] = system: granulocytes and monocytes in human whole blood; assay: CD11b upregulation by flow cytometry in whole human blood; assay type: cell-based; conditions: 1 h
In short: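 Heparin-anticoagulated whole blood from healthy volunteers was added to serial dilutions of test compound, with reference compounds and fRPMI negative controls, then held 1 h at 37 °C. Cells were stained with CD11b-PE/CD14-APC for 30 min at 4 °C in the dark, then lysed/fixed and washed twice in saline. 100,000 gated events were acquired. Granulocytes were gated by forward/side scatter, monocytes by CD14.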

rabbits = assay: safety evaluation in rabbits; assay type: in vivo, rabbit
In short: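 Rabbits (n=3 per group) received test compound 100 μg/dose, LPS 1 μg/dose (positive control) or saline vehicle. Doses were in sterile saline without excipients, 0.5 mL, as an i.v. bolus into the marginal ear vein. Blood was drawn from the contralateral ear at 0, 2 and 6 h for total/differential leukocytes, band forms, hemoglobin and MCH. Core temperature was logged by rectal thermistor probe.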

[5] = system: human PBMCs or human whole blood; assay: proinflammatory cytokine induction, 5-plex cytometric bead assays; assay type: cell-based; conditions: 5-plex cytometric bead assays (data not shown)
[6] = single i.v. bolus, 38 100 μg, LPS 1 μg

Row | EC50 (human TLR2) | aqueous solubility (aqueous solubility) | Molecule | hTLR2-specific agonistic activity (human TLR2) | further results
1 | 0.75 nM | – | CCCCCCCCCCCCCCCC(=O)OCCSC[C@H](NC(C)=O)C(=O)N[C@@H](COC(=O)c1cccnc1)C(=O)OC [Compound 15, (S)-2-((R)-2-Acetamido-3-((2-(palmitoyloxy)ethyl)thio)propanamido)-3-methoxy-3-oxopropyl nicotinate] | retained hTLR2-specific agonistic activity | –
2 | 0.65 nM | highly water soluble | CCCCCCCCCCCCCCCC(=O)OCCSC[C@H](NC(C)=O)C(=O)N[C@@H](COC(=O)CCC(=O)O)C(=O)OC [Compound 14, (7S,10R)-10-Acetamido-7-(methoxycarbonyl)-4,9,16-trioxo-5,15-dioxa-12-thia-8-azahentriacontan-1-oic acid] | retained hTLR2-specific agonistic activity | –
3 | 12.8 nM | – | CCCCCCCCCCCCCCCC(=O)NCCSC[C@H](NC(C)=O)C(=O)N[C@@H](CO)C(=O)OC [Compound 22, (S)-Methyl 2-((R)-2-acetamido-3-((2-palmitamidoethyl)thio)propanamido)-3-hydroxypropanoate] | – | –
4 | 1.5 nM | highly water soluble | CCCCCCCCCCCCCCCC(=O)OCCSC[C@H](NC(C)=O)C(=O)N[C@@H](CCCCN)C(=O)OC [Compound 10, 2-(((R)-2-Acetamido-3-(((S)-6-amino-1-methoxy-1-oxohexan-2-yl)amino)-3-oxopropyl)thio)ethyl palmitate] | – | stability of aqueous stocks [3]: significant loss of activity of aqueous stocks in less than a week
5 | 5.84 nM | highly water soluble | CCCCCCCCCCCCCCCC(=O)OCCSC[C@H](NC(C)=O)C(=O)N[C@@H](COS(=O)(=O)O)C(=O)OC [Compound 13, 2-(((R)-2-Acetamido-3-(((S)-1-methoxy-1-oxo-3-(sulfooxy)propan-2-yl)amino)-3-oxopropyl)thio)ethyl palmitate] | retained hTLR2-specific agonistic activity | –
6 | 1.5 nM | highly water soluble | CCCCCCCCCCCCCCCC(=O)OCCSC[C@H](NC(C)=O)C(=O)N[C@@H](COC(=O)[C@@H](N)CCCCN)C(=O)OC [Compound 12, 2-(((R)-2-Acetamido-3-(((S)-3-(((S)-2,6-diaminohexanoyl)oxy)-1-methoxy-1-oxopropan-2-yl)amino)-3-oxopropyl)thio)ethyl palmitate] | retained hTLR2-specific agonistic activity | stability of aqueous stocks [3]: found to be unstable
7 | 0.065 nM | – | CCCCCCCCCCCCCCCCOC(=O)NCCSC[C@H](NC(C)=O)C(=O)N[C@@H](CO)C(=O)OC [Compound 34, (2S,5R)-Methyl 5-acetamido-2-(hydroxymethyl)-4,11-dioxo-12-oxa-7-thia-3,10-diazaoctacosan-1-oate] | – | –

Continued, molecule first:

Row | Molecule | EC50 (human TLR2) | aqueous solubility (aqueous solubility) | hTLR2-specific agonistic activity (human TLR2) | further results
8 | CCCCCCCCCCCCCCCC(=O)OCC(CSC[C@H](N)C(=O)N[C@@H](CO)C(=O)O)OC(=O)CCCCCCCCCCCCCCC (mixture of isomers) [Compound 2, S-[2,3-bis(palmitoyloxy)-(2RS)-propyl]-R-cysteinyl-S-serine] | – | – | – | local reactogenicity and pyrogenicity (rabbit models): devoid of; levels of proinflammatory mediators such as TNF-α, IL-1β and IL-18 ([1]; earlier findings): virtually undetectable levels; pro-inflammatory activity (TNF-α, IL-1β, IL-6, IL-8 production) ([1]; ex vivo human blood models): devoid of any detectable pro-inflammatory activity; adjuvanticity [2]: potently adjuvantic
9 | S-[2,3-bis(palmitoyloxy)-(2R)-propyl]-R-cysteinyl-GNNDESNISFKEK (X1-GNNDESNISFKEK) [Compound 1] | – | – | – | well tolerated dose, intra-tumoral injection (patients; ten patients with pancreas carcinomas, 20–30 μg injected during surgery): up to 20 μg; systemic side effects, intra-tumoral injection (patients; ten patients with pancreas carcinomas, 20–30 μg): no systemic side effects were noted; systemic side effects, application on punch biopsy skin lesions (patients; twelve patients, 0.125–1.0 μg): other than transient and self-limited erythema, no systemic side effects were noted
10 | CCCCCCCCCCCCCCCCn1cc(CCSC[C@H](NC(C)=O)C(=O)N[C@@H](CO)C(=O)OC)nn1 [Compound 27, (S)-Methyl 2-((R)-2-acetamido-3-((2-(1-hexadecyl-1H-1,2,3-triazol-4-yl)ethyl)thio)propanamido)-3-hydroxypropanoate] | 1020 nM | – | – | –
11 | CCCCCCCCCCCCCc1cn(CCSC[C@H](NC(C)=O)C(=O)N[C@@H](CO)C(=O)OC)nn1 [Compound 24, (S)-Methyl 2-((R)-2-acetamido-3-((2-(4-tridecyl-1H-1,2,3-triazol-1-yl)ethyl)thio)propanamido)-3-hydroxypropanoate] | 290 nM | – | – | –
12 | CCCCCCCCCCCCCCCCOC(=O)NCCSC[C@H](NC(C)=O)C(=O)N[C@@H](CO)C(=O)NCCCN(C)C [Compound 38, Hexadecyl ((8S,11R)-11-acetamido-8-(hydroxymethyl)-2-methyl-7,10-dioxo-13-thia-2,6,9-triazapentadecan-15-yl)carbamate] | 0.25 nM | – | – | chemokine induction (MCP-1, MCP-3, MDC, IL-8) (human PBMCs): prominent biphasic induction; CD11b upregulation in monocytes ([4]; CD14+ gated): strong monocytic CD11b upregulation; CD11b upregulation in neutrophils (granulocytes) ([4]; relative to 2): upregulated CD11b very potently; pyrogenicity (febrile response, core temperature) (rabbits; [6]): did not induce any such effects; total leukocyte and lymphocyte counts in peripheral blood (rabbits; [6]): did not induce any such effects; observable adverse effects, dose-escalation study (rabbits; up to 100 μg/animal, intramuscular or intravenous bolus): did not result in any observable adverse effects; solubility (aqueous solubility): > 10000 µg/mL; chemical stability under accelerated stability testing conditions ([3]; accelerated stability testing): retained excellent chemical stability; proinflammatory cytokine signatures [5]: could not detect any significant proinflammatory cytokine signatures
